ChEMBL document CHEMBL5390247, “Aryl azoles based scaffolds for disrupting tumor microenvironment” (Bioorg Med Chem, 2023)
Active and inactive are the calls of the source. The calls are words filed in the database; no cut-off is given here.

Legend:
[1] = test system: HT-29; experiment: Immunomodulatory activity in human HT-29 cells co-cultured with interferon gamma-stimulated THP-1 cells assessed as reduction in IL-6 level at 100 uM incubated for 48 hrs by ELISA analysis relative to control; assay type: functional; parameters: scale not given: the % may be the effect or the level left
Summary of the method: (§1)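 HT-29 cells co-cultured with IFN-γ (10 ng/ml)-stimulated THP-1 cells and treated 48 h with compound at 100 µM. Culture media collected and IL-6 measured by human IL-6 ELISA, in pg/mL and as % of control. Mean of three experiments.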

[2] = test system: HT-29; experiment: Immunomodulatory activity in human HT-29 cells co-cultured with interferon gamma-stimulated THP-1 cells assessed as IL-6 level at 100 uM incubated for 48 hrs by ELISA analysis (reference value: 192 +/- 16 pg/ml); assay type: functional; summary of the method: as §1
[3] = test system: MCF7; experiment: Antiproliferative activity against human MCF7 cells assessed as reduction in cell viability incubated for 48 hrs by MTT assay; assay type: functional, cell-based; details: MCF7, 48 h
Summary of the method: (§2)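 MTT dye-reduction assay. Cells at 5 × 10^3/well in DMEM with 10% FBS, treated with serial dilutions of compound (DMSO stocks) for 2 days at 37 °C, 5% CO2. MTT added for a further 3 h, formazan dissolved in DMSO, absorbance read at 550 nm. Viability expressed as % of untreated cells; IC50 determined graphically from three independent experiments.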

[4] = test system: HT-29; experiment: Immunomodulatory activity in human HT-29 cells co-cultured with interferon gamma-stimulated THP-1 cells assessed as cell viability at 100 uM incubated for 48 hrs by flow cytometry analysis relative to control; assay type: functional; details: read-out: Activity
Summary of the method: (§3)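 HT-29 cells at 10^5/well seeded and grown 24 h. Medium then replaced with medium containing IFN-γ (10 ng/ml), 5 × 10^5 THP-1 cells/well and compound at 100 µM; DMSO used as control. After 48 h, THP-1 cells collected from supernatant and cancer cells by trypsinisation. Both fixed in 4% paraformaldehyde and counted by flow cytometry relative to control.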

[5] = Toxicity against interferon gamma-stimulated human THP-1 monocyte cells co-cultured with human HT-29 cells assessed as reduction in cell viability at 100 uM incubated for 48 hrs by flow cytometry analysis; assay type: cell-based; details: thp-1, 48 h; summary of the method: as §3
[6] = test system: HT-29; experiment: Antiproliferative activity against human HT-29 cells assessed as relative VEGFR-2 protein expression in membrane at 100 uM incubated for 48 hrs by flow cytometry analysis relative to control; assay type: functional
[7] = test system: A549; experiment: Antiproliferative activity against human A549 cells assessed as reduction in cell viability incubated for 48 hrs by MTT assay; assay type: functional, cell-based; details: A549, 48 h; summary of the method: as §2
[8] = test system: HT-29; experiment: Antiproliferative activity against human HT-29 cells assessed as relative PD-L1 protein expression in whole cell at 100 uM incubated for 48 hrs by flow cytometry analysis relative to control; assay type: functional
[9] = test system: HT-29; experiment: Antiproliferative activity against human HT-29 cells assessed as relative VEGFR-2 protein expression in whole cell at 100 uM incubated for 48 hrs by flow cytometry analysis relative to control; assay type: functional
[10] = test system: HT-29; experiment: Antiproliferative activity against human HT-29 cells assessed as relative c-Myc protein expression at 100 uM incubated for 48 hrs by flow cytometry analysis relative to control; assay type: functional
[11] = test system: HMEC-1; experiment: Antiangiogenic activity in HMEC-1 cells assessed as inhibition of endothelial microtubes formation at <75 uM incubated for 24 hrs by matrigel based imaging analysis; assay type: functional, cell-based; details: Homo sapiens
Summary of the method: (§4)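 HMEC-1 cells at 2 × 10^4 cells/well seeded on Matrigel (10 mg/mL, gelled 30 min at 37 °C) in EGM-2MV medium with SingleQuots, allowed to attach 30 min at 37 °C. Compounds then added in medium; after 24 h at 37 °C, microtube formation/destruction evaluated from pictures.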

[12] = test system: HT-29; experiment: Immunomodulatory activity in human HT-29 cells co-cultured with interferon gamma-stimulated THP-1 cells assessed as relative PD-L1 protein expression in membrane at 100 uM incubated for 48 hrs by flow cytometry analysis relative to control; assay type: functional
[13] = test system: HT-29; experiment: Antiproliferative activity against human HT-29 cells assessed as reduction in IL-6 secretion at 100 uM incubated for 48 hrs by ELISA assay; assay type: functional, cell-based
Summary of the method: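 HT-29 monocultures at 10^5 cells/well treated 48 h with compound at 100 µM in 500 µL growth medium. Media collected and secreted IL-6 measured with a human IL-6 ELISA kit.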

[14] = test system: HT-29; experiment: Immunomodulatory activity in human HT-29 cells co-cultured with interferon gamma-stimulated THP-1 cells assessed as relative IL-6 level at 100 uM incubated for 48 hrs by ELISA analysis relative to control; assay type: functional; summary of the method: as §1
[15] = test system: HMEC-1; experiment: Antiangiogenic activity in HMEC-1 cells assessed as inhibition of endothelial microtubes formation at 100 uM incubated for 24 hrs by matrigel based imaging analysis; assay type: functional, cell-based; details: Homo sapiens; summary of the method: as §4
[16] = test system: HT-29; experiment: Immunomodulatory activity in human HT-29 cells co-cultured with interferon gamma-stimulated THP-1 cells assessed as relative CD-47 protein expression in membrane at 100 uM incubated for 48 hrs by flow cytometry analysis relative to control; assay type: functional
[17] = test system: HT-29; experiment: Antiproliferative activity against human HT-29 cells assessed as reduction in cell viability incubated for 48 hrs by MTT assay; assay type: functional, cell-based; details: HT-29, 48 h; summary of the method: as §2
[18] = test system: HT-29; experiment: Antiproliferative activity against human HT-29 cells assessed as relative PD-L1 protein expression in membrane at 100 uM incubated for 48 hrs by flow cytometry analysis relative to control; assay type: functional
[19] = test system: HT-29; experiment: Immunomodulatory activity in human HT-29 cells co-cultured with interferon gamma-stimulated THP-1 cells assessed as inhibition of cell growth at 100 uM incubated for 48 hrs by flow cytometry analysis relative to control; assay type: functional; summary of the method: as §3
[20] = Cytotoxicity against HEK293 cells assessed as reduction in cell viability incubated for 48 hrs by MTT assay; assay type: toxicity, cell-based; details: human; summary of the method: as §2
[21] = test system: HEK293; experiment: Anti-vasculogenic activity against HEK293 cells assessed as disruption of tube-like structures at 100 uM incubated for 24 hrs by Matrigel based imaging analysis; assay type: functional, cell-based; details: Homo sapiens
Summary of the method: (§5)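 HEK-293 cells seeded at 5 × 10^4 cells/well on Matrigel (pre-incubated with medium 24 h at 37 °C), grown 24 h at 37 °C until tube-like structures form; compounds then added in medium and incubated a further 24 h at 37 °C. Disruption of preformed tube-like structures assessed by imaging.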

[22] = test system: HT-29; experiment: Immunomodulatory activity in human HT-29 cells co-cultured with interferon gamma-stimulated THP-1 cells assessed as inhibition of CD-47 protein expression at 100 uM incubated for 48 hrs by flow cytometry analysis relative to control; assay type: functional
[23] = test system: HT-29; experiment: Immunomodulatory activity in human HT-29 cells co-cultured with interferon gamma-stimulated THP-1 cells assessed as inhibition of PD-L1 protein expression in cell surface at 100 uM incubated for 48 hrs by flow cytometry analysis relative to control; assay type: functional
[24] = test system: HEK293; experiment: Anti-vasculogenic activity against HEK293 cells assessed as disruption of tube-like structures at <75 uM incubated for 24 hrs by Matrigel based imaging analysis; assay type: functional, cell-based; details: Homo sapiens; summary of the method: as §5
[25] = test system: HT-29; experiment: Immunomodulatory activity in human HT-29 cells co-cultured with interferon gamma-stimulated THP-1 cells assessed as inhibition of IL-6 secretion at 100 uM incubated for 48 hrs by ELISA analysis relative to control; assay type: functional; summary of the method: as §1

Structure (SMILES)	Activity [2]	viability at 100 µM [4]	Activity [5]	Activity [6]	Activity [8]	Activity [9]	Activity [10]	Activity [11]	Activity [12]	Activity [13]	Activity [14]	Activity [15]	Activity [16]	Activity [18]	inhibition at 100 µM [19]	Activity [21]	inhibition at 100 µM [22]	inhibition at 100 µM [23]	Activity [24]	inhibition at 100 µM [25]	other results
Nc1cccc(-c2nnn(Cc3ccc(Br)cc3)n2)c1	5 pg/mL	6%	Non-Toxic	>100%	>100%	>100%	76%	inactive	70%	inactive	3%	Active	60%	92%	> 90%	Active	> 30%	70%	inactive	–	Activity [1]: >95%; IC50 [3]: 44 µM; IC50 [7]: > 100 µM; IC50 [17]: > 100 µM; IC50 at 48 h [20]: > 100 µM
Nc1cccc(-c2cn(Cc3cccc(Cl)c3)nn2)c1	38 pg/mL	8%	Non-Toxic	–	–	–	–	–	122%	inactive	20%	–	96%	–	> 90%	–	–	–	–	> 80%	–
Nc1cccc(-c2nnn(Cc3ccccc3Br)n2)c1	–	23%	Non-Toxic	>100%	>100%	92%	90%	inactive	65%	–	–	Active	–	64%	> 70%	Active	> 30%	70%	inactive	–	–
Nc1cccc(-c2nnn(Cc3cccc(Br)c3)n2)c1	–	19%	Non-Toxic	>100%	>100%	>100%	83%	inactive	64%	–	–	Active	–	66%	> 70%	Active	> 30%	70%	inactive	–	–
Nc1cccc(-c2cn(Cc3ccccc3Cl)nn2)c1	12 pg/mL	51%	Non-Toxic	–	–	–	–	–	116%	inactive	6%	–	91%	–	–	–	–	–	–	> 80%	–
